MT1-MMP act inh – blocks activation of human MT1-MMP; 360,000 tested, 0.061% active; AID 651647; P50281; GFP/RFP ratio change, % at 20 µM; HT1080 RFP-PRO-GFP cells, GFP/RFP ratio fluorescence, overnight; percent of plate control window, DMSO zero;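 active = GFP/RFP ratio change of at least 30% with cell ATP level not reduced by more than half and red fluorescence within 50% of control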
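Compound: 20 µM single dose, 1% DMSO / System: HT1080 RFP-PRO-GFP cells / Controls: DMSO and RFP-L50D-GFP cell wells / Read-out basis: GFP/RFP fluorescence ratio / Schedule: overnight compound exposure at 37 °C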
ADAM10 inh – inhibitors of human ADAM10; O14672; recombinant ADAM10, EDANS/DABCYL FRET peptide cleavage, 3 h; inhibition, % at 7 µM; 370,000 tested, 0.62% active;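 active = inhibition above a per-campaign cutoff equal to the mean of compounds falling between control-based bounds plus 3 SD, cut at about 20% in these data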;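 note: 0% = DMSO wells while the 100% control is not disclosed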
Target sequence (O14672 214-748 limits assumed): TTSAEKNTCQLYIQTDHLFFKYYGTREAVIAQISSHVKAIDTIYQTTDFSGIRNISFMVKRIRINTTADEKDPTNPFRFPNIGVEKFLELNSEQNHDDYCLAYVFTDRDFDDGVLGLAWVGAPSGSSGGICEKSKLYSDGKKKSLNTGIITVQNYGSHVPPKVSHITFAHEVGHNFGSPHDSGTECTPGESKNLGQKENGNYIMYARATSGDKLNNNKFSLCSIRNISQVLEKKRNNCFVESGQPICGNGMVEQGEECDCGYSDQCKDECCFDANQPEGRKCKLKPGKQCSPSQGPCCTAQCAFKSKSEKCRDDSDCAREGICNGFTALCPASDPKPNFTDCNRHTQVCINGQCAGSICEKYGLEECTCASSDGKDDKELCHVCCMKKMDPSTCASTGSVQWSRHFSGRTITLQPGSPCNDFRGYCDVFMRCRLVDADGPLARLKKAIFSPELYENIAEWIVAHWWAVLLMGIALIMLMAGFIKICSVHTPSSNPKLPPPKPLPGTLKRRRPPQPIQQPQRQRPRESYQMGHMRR
SKN-1 inh – C. elegans SKN-1 inhibition | AID 624304 | 360,000 tested, 0.49% active | inhibition, % at 21.8 µM | C. elegans VP596 Pgst-4::GFP/RFP ratio, acrylamide-induced, 24 h;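 active = interference check ratio from 0.5 to 1.5 plus GFP to RFP signal ratio inhibition reaching or exceeding a fixed threshold, cut at about 30% in these data, passing the limit was not always enough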
NR3A LBD binder – NR3A (human) ligand-binding domain modulation. 340,000 tested, 2.5% active. NR3A LBD differential scanning fluorimetry, Tm shift; 0% = protein alone, 100% = glycine-bound protein. Tm shift relative to glycine control, % at 25 µM;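 active = melting temperature shift of at least 10% of the positive control shift, at one fixed dose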
MPTP block – inhibitors of mitochondrial permeability transition pore. isolated mouse mitochondria, Ca2+ swelling absorbance, 30 min. inhibition, % at 10 µM. 360,000 tested, 1.4% active. AID 602449;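 active = inhibition of 50% or more, scaled per plate between neutral and stimulator controls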;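 note: 0% = DMSO wells given calcium and 100% = 1 mM EGTA wells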
ADAM17 inh – inhibitors of human ADAM17. AID 720648. P78536. 370,000 tested, 0.83% active. recombinant ADAM17, EDANS/DABCYL FRET peptide cleavage. inhibition, % at 6.95 µM;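 active = inhibition above the mean of compounds lying between control limits plus 3 SD, set per campaign, cut at about 8.5% in these data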;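 note: 0% = DMSO-only wells as the low control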
MPTP counter – Rhodamine 123 counter-screen of mitochondrial pore hits. shares compounds with MPTP block. isolated mitochondria, membrane potential, Rhodamine 123 fluorescence. inhibition, % at 10 µM. 5,000 tested, 78% active; in the data active = inhibition above about 22%;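 note: 0% = DMSO vehicle and 100% = positive control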
MPTP abs DR – MPTP inhibition, dose response swelling confirmation; shares compounds with MPTP block; isolated mitochondria swelling, absorbance; 780 tested, 58% active; IC50, µM; in the data active = IC50 below about 20 µM
MPTP counter DR – MPTP inhibitor counter-screen activity, dose response. shares compounds with MPTP block. isolated mitochondria counterscreen, fluorescence read-out. IC50, µM. 780 tested, 49% active. AID 651564; in the data active = IC50 below about 80 µM
Active calls of the source: *; i = inactive; · = no result given. Compounds with a hit are over-represented: about 4.7% of the library has one in this group of screens.

SMILES	MT1-MMP act inh	ADAM10 inh	SKN-1 inh	NR3A LBD binder	MPTP block	ADAM17 inh	MPTP counter	others
CCN1C(=O)[C@H]2[C@@H](c3ccc(C)cc3)N3C(=O)N(c4ccc(C(F)(F)F)cc4)C(=O)[C@@]3(CC(C)C)[C@H]2C1=O	-3	8	10	-9	94*	3	98*
Cc1cc(C(C)(C)C)ccc1OCCCCN1CCCC1	-2	-7	6	-7	51*	-3	7	MPTP abs DR=6.8*;MPTP counter DR=13*
O=C(CSc1ccc(C(F)(F)F)cc1[N+](=O)[O-])Nc1ccccc1	-1	10	18	-2	59*	0	61*
O=C(c1cc(C2CC2)on1)N1CCCC(N2CCN(c3cccc(C(F)(F)F)c3)CC2)C1 (configuration not stated)	-2	-3	7	1	-1	0	·
Cc1cccc(NC(=O)CN2C(=O)S/C(=C\C(=O)Nc3ccc(Cl)cc3)C2=O)c1	-1	-2	1	9	0	3	·
CCC(C)[C@H]1CNC(=O)C(=O)N1CCc1cccc(F)c1 (some centres not stated)	8	-17	8	·	1	-3	·
O=C(/C=C/c1ccc(Br)cc1)NC(=O)c1ccccc1O	0	3	1	3	102*	1	88*
CC(C)CCOc1cccc(OCC(=O)Nc2ccncc2)c1	0	5	13	-11	107*	-2	101*
CCCCC[C@H](C)N1C[C@H](COCc2ccccc2)Oc2cc(N3CC[C@@H](O)C3)ccc2S1(=O)=O	3	7	6	·	3	7	·
CSc1ccc(C2C(C#N)=C(N)Oc3c2ccc(=O)c2c(C)oc(C)c32)cc1 (configuration not stated)	-80	-2	5	0	3	-4	·
CC1CCN(c2ccc(S(=O)(=O)N3CCC(C)CC3)cc2N)CC1	-4	10	-6	-1	69*	2	77*
Cc1ccc2nc(-c3ccccc3)cc(C(=O)NCCCn3ccnc3)c2c1	-1	-182	-27	-1	-2	-44	·
O=[N+]([O-])c1ccc(O)c(C(C#Cc2ccccc2)N2CCOCC2)c1 (configuration not stated)	-1	1	16	-1	68*	-5	87*
O=C(NCC1CCCCC1)c1cc([N+](=O)[O-])ccc1N1CCOCC1	0	7	13	-2	0	-1	·
Cc1ccc2oc(C(=O)NCc3ccc(S(N)(=O)=O)cc3)cc(=O)c2c1	0	-17	-3	-1	-1	-9	·
CC(C)=CCc1c(O)ccc2c1OC(c1ccc(O)c(O)c1)CC2=O (configuration not stated)	-21	-20	24	-4	3	-2	·
Cc1nnc(NC(=O)C(C)Sc2nnc(CCNC(=O)c3ccccc3F)n2C)s1 (configuration not stated)	0	-1	-5	-2	-1	-3	·
COc1cccc(N/C=C/C(=O)c2ccc(Br)cc2)c1	9	-2	-2	2	2	-2	·
CC(C)OC(=O)NC(C)(C)COC(=O)Nc1cccc(Cl)c1	1	9	6	-1	82*	5	96*
O=C1NC(CCc2ccccc2)C(=O)N1Cc1ccc(Br)cc1 (configuration not stated)	2	2	6	-2	0	3	·
Cc1cc(NC(=O)Nc2ccc(Cl)c(Cl)c2)n(-c2ccccc2)n1	1	11	-4	-1	86*	5	87*
O=C(Nc1c(F)cc(F)cc1Br)c1cc(-c2ccc(O)cc2)on1	1	13	-17	-8	92*	6	23*
O=c1[nH]c(-c2ccccc2F)nc2c1sc(=S)n2Cc1ccccc1	1	5	5	6	66*	0	69*
COc1ccccc1Nc1nc(NCc2ccco2)c2ccccc2n1	6	-2	27	1	71*	-3	84*
CCN(CC)c1ccc(NC(=O)c2cc(Cl)ccc2OC)cc1	-2	14	16	-8	99*	1	-17	MPTP abs DR=14*;MPTP counter DR=>80
SMILES	MT1-MMP act inh	ADAM10 inh	SKN-1 inh	NR3A LBD binder	MPTP block	ADAM17 inh	MPTP counter	others
O=C(COc1ccc(Cl)cc1)Nc1ccc(C(=O)NCc2cccnc2)cc1	5	·	-17	-2	28	·	·
N#CC(=Cc1ccncc1)c1ccccc1	0	-4	23	3	0	-2	·
CC(C)C[C@H](NC(=O)c1[nH]cnc1C(=O)N[C@@H](Cc1ccccc1)C(=O)OC(C)(C)C)C(=O)OCc1ccccc1	-18	13	12	-6	-1	7	·
Cc1ccc2c(c1)nnn2C1CCN(S(=O)(=O)c2cccc(S(=O)(=O)N(C)C)c2)CC1	-1	2	7	-1	88*	3	87*
S=c1[nH]nc(-c2cc(-c3ccccn3)nc3ccccc23)o1	-1	-15	12	-3	6	-7	·
Cc1cccc(OCCCCNCc2ccccc2)c1	1	-13	9	1	59*	1	0	MPTP abs DR=6.8*;MPTP counter DR=>80
O=C(NCc1ccc(Cl)cc1)c1n[nH]c([N+](=O)[O-])c1Cl	2	3	-7	-4	76*	3	91*
Cc1sc2ncnc(NCC(O)c3ccccc3)c2c1C (configuration not stated)	-9	-10	-5	-2	69*	-1	58*
N=c1n(CCN2CCCCC2)c2ccccc2n1CC(O)COc1ccccc1 (configuration not stated)	3	0	-15	-5	98*	-8	12	MPTP abs DR=18*;MPTP counter DR=68*
CCn1ccnc1CN(C)C(=O)c1cc(COc2c(F)cccc2F)on1	2	-7	3	1	0	-4	·
O=C(NNc1nc2c(F)cccc2s1)c1ccc(F)cc1	-2	-3	-1	4	66*	0	90*
CC(C)(C)CN1CCNC[C@H]1Cc1cccc2ccccc12	2	-2	-6	0	55*	-1	-9	MPTP abs DR=7.1*;MPTP counter DR=66*
N/C(=N\OC(=O)Nc1ccc(Cl)cc1)c1ncc(C(F)(F)F)cc1Cl	8	1	-10	7	56*	0	113*
Cc1cc(Cl)c(S(=O)(=O)N2CCN(c3ccc(F)cc3)CC2)cc1OCC(=O)NC1CCCCC1	-7	-8	6	1	80*	-2	70*
Cc1ccccc1NS(=O)(=O)c1cc(C(=O)NCc2ccco2)ccc1C	6	13	-2	-33	0	6	·
COc1ccccc1NC(=O)CN1CCSc2ccccc21	-1	-1	-4	-7	0	1	·
Fc1nc(F)c(F)c(NCCCNc2c(F)c(F)nc(F)c2F)c1F	6	9	10	3	93*	2	94*
